The source of these data is ChEMBL document CHEMBL1129932, “Novel naphthalene derivatives as inhibitors of human immunoglobulin E antibody production” (J Med Chem, 1997).

Each structure is given as a SMILES string. pIC50: −log10 of the molar value.

A short description of test [1]: In vitro inhibition of IgG antibody production in human PBMC cultured with alpha-CD40, IL-4 and IL-10 at 3 uM concentration […]. The test is classed as functional.
Test [2] in a line: Tested for human PBMC cell viability, cultured with alpha-CD40, IL-4 and IL-10 at 3 uM (a negative number means enhancement of cell viability). The test is classed as functional. In short, it runs like this: (§1)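 Viability was read in the same 14-day PBMC cultures (2×10^6 cells/mL, triplicate) with IL-4 0.1 μg/mL, IL-10 0.2 μg/mL and α-CD40 2 μg/mL. After the medium was removed, alamar blue was added for 2 h and fluorescence was read (excitation 530 nm, emission 590 nm). Suppression (%) = (without − with compound)/without × 100.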

A short description of test [3]: Inhibitory activity against IgG antibody production in PBMC. Conditions: Homo sapiens. The class given is functional. In short, it runs like this: (§2)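 Human PBMC from healthy donors (final 2×10^6 cells/mL, triplicate) were cultured in RPMI 1640 with 10% FCS, glutamine and antibiotics. IL-4 (0.1 μg/mL), IL-10 (0.2 μg/mL) and α-CD40 (2 μg/mL) were added on day 0, with or without compound. After 14 days, IgG in the medium was measured by ELISA. Suppression (%) = (level without − level with compound)/level without × 100.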

A short description of test [4]: In vitro inhibition of IgE antibody production in human PBMC cultured with alpha-CD40, IL-4 and IL-10 at 3 uM concentration. The test is classed as functional. Summed up: (§3)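 Human PBMC from healthy donors (final 2×10^6 cells/mL) were cultured in triplicate in RPMI 1640 with 10% FCS, 2 mM glutamine and penicillin/streptomycin. On day 0 they received IL-4 0.1 μg/mL, IL-10 0.2 μg/mL and α-CD40 2 μg/mL, with or without compound. After 14 days, IgE in the medium was measured by ELISA. Suppression (%) = (without − with compound)/without × 100, and IC50 was given for active compounds.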

Test [5] in a line: Inhibitory activity against IgE antibody production in PMBC cells. The class given is functional, cell-based. Conditions: Homo sapiens. In short, it runs like this:
as §3

A short description of test [6]: In vitro inhibition of IgE antibody production in human PBMC cultured with alpha-CD40, IL-4 and IL-10 at 3 uM concentration (negative means enhancement of antibody biosynthesis). The class given is functional. In short, it runs like this: as §3
Test [7] deals with RBL-1. Put plainly: Compound was tested for inhibition of LTB4 production by rat basophilic leukemia cells(RBL-1) stimulated with A-23187. The test is classed as functional, cell-based. In short, it runs like this: (§4)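 RBL-1 cells were maintained in DMEM with 10% FCS. Cells were preincubated with or without compound for 10 min at 37 °C, then stimulated with A23187 at a final 2 μM for 5 min. The reaction was stopped, and LTB4 in the centrifuged supernatant was measured by ELISA kit.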

The nature of test [8]: Compound was tested for inhibition of IgE production on human PBMC culture after treating with IL-4, alpha-CD40, IL-10. The class given is functional. In short, it runs like this:
as §3

For another test, the species on record is Homo sapiens. Put plainly: Compound was tested for inhibition of PGE-2 production by human lung fibroblast WI-38 stimulated with interleukin-1-alpha (IL-1alpha) and [Ca2+] ionophore A-23187. The class given is functional. Summed up:
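WI-38 human lung fibroblasts (2×10^5 cells/mL) were grown to confluence over 4 days, then serum-starved overnight in medium with 0.5% BSA. Medium was replaced with 0.5% BSA medium containing IL-1α 10 ng/mL, with or without compound, and incubated overnight at 37 °C. Released PGE2 was measured by ELISA kit.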

The nature of test [9]: In vitro inhibition of IgE antibody production in human PBMC cultured with alpha-CD40, IL-4 and IL-10 at 3 uM concentration […]. The class given is functional.
A short description of test [10]: In vitro inhibition of IgG antibody production in human PBMC cultured with alpha-CD40, IL-4 and IL-10 at 3 uM concentration. The class given is functional. Summed up:
as §2

Test [11] in a line: Tested for human PBMC cell viability, cultured with alpha-CD40, IL-4 and IL-10 at 3 uM. The test is classed as functional. Summed up: as §1
The subject of test [12] is RBL-1. Put plainly: Compound was tested for inhibition of LTB4 production by rat basophilic leukemia cells (RBL-1) stimulated with A-23187. The test is classed as functional, cell-based. Summed up:
as §4

Test [13] is described as follows: Compound was tested for inhibition of IgE production on human PBMC culture after treating with IL-4, HC. The class given is functional. Summed up:
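PBMC at a final 2×10^6 cells/mL were cultured in triplicate in RPMI 1640 with 10% FCS, 2 mM glutamine and penicillin/streptomycin. IL-4 (0.1 μg/mL) and HC (1 μM) were added on day 0, with or without compound. After 14 days, IgE in the medium was measured by ELISA. Suppression (%) = (level without compound − level with compound)/level without compound × 100.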

A short description of test [14]: Inhibitory activity against IgE antibody production in PBMC. The test is classed as functional. Conditions: Homo sapiens. In short, it runs like this:
as §3

A further test relates to B-cell line. Put plainly: Compound was tested for inhibition of IgE production on mouse B cells after treating with IL-4, LPS. The test is classed as functional, cell-based. In short, it runs like this:
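B cells came from DBA/2 splenocytes depleted with anti-mouse T cell serum plus rabbit complement, then fractionated by gradient centrifugation. They were cultured in RPMI 1640 with 10% FCS and LPS at a final 2 μg/mL. After 1 day, mouse IL-4 was added at a final 50 ng/mL. Culture continued for 6 days, and IgE in the media was measured by ELISA.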

The term pIC50 denotes the negative decadic logarithm of the IC50, by convention in mol/L. Higher therefore signals a small IC50. Regarding `O=C(Nc1ccccc1C(=O)O)c1ccc(Oc2ccccc2)cc1`, the figures for the Suppression in test [1] and in [4] were -1.8% and 46%, respectively. In test [2], the Cell viability was -1.4. Besides, the pIC50 in test [3] was below 5.00; in test [5] it was 5.48.

For `CC(C)(C(=O)Nc1ccccc1C(=O)O)c1ccc(Oc2ccc3ccccc3c2)cc1`, the Suppression in [6] is listed as -30.4%; in [1], -5.4%. For the same compound, the Cell viability in [2] is listed as -11.3.

On to `O=C(Nc1ccccc1C(=O)O)c1ccc(Oc2ccc3ccccc3c2)cc1`, for which the Suppression was -16.9% in [1] and 64.8% in [4]. The pIC50 in the test on RBL-1 [7] is 6.40; in [3], 4.42; in test [8], 5.89; in the test listed under Homo sapiens, 5.00. In test [2], the Cell viability is -7.4.

In the case of `O=C(Nc1ccccc1-c1nn[nH]n1)c1ccc(Oc2ccc3ccccc3c2)cc1`, the Suppression in test [9] was -74.5%; in [1], -18.7%. In addition, the Cell viability in test [2] is on record as -13.6.

As to `O=C(Cc1ccc(Oc2ccc3ccccc3c2)cc1)Nc1ccccc1C(=O)O`, the Suppression was 31.2% in test [10] and 86.6% in test [4]. Further, the pIC50 in test [3] was 5.37; in the test on RBL-1 [12], 6.15; in test [13], 5.72; in [8] it was 6.22; in the test filed under Homo sapiens, 5.00. Further, the Cell viability in test [11] is listed as 11.4.

With `O=C(Nc1ccccc1C(=O)O)c1ccc(COc2ccc3ccccc3c2)cc1`, the results for the Suppression in [6] and in [1] were -6.1% and -16.1%, respectively. In addition, the pIC50 was below 5.52 in [8] and above 6.00 in the test listed under Homo sapiens.

`O=C(Nc1ccccc1C(=O)O)c1cccc(Oc2ccc3ccccc3c2)c1`: the Suppression was -26.2% in test [9] and -16% in test [1]. For the same compound, in test [2], the Cell viability is -23.6.

As for `O=C(O)c1cccc(NC(=O)c2ccc(Oc3ccc4ccccc4c3)cc2)c1`, the Suppression was -29.6% in test [9] and 2.5% in test [10]. Also, in [2], the Cell viability is on record as -14.5.

In the case of `O=C(CCc1ccc(Oc2ccc3ccccc3c2)cc1)Nc1ccccc1C(=O)O`, the Suppression in [1] was -41.2%; in test [4], 8.5%. The Cell viability in test [2] is -2.9.

On to `Nc1ccccc1NC(=O)c1ccc(Oc2ccc3ccccc3c2)cc1`, for which the Suppression in test [10] is 3.3%; in [4] it was 31.6%. In addition, the Cell viability in [11] is -9.3.

As to `NC(=O)c1ccccc1NC(=O)c1ccc(Oc2ccc3ccccc3c2)cc1`, the Suppression in test [10] was determined as 10.8%; in [4], 8.6%. Further, the Cell viability in [11] amounted to 7.3.

As for `O=C(O)c1ccccc1C(=O)Nc1ccc(Oc2ccc3ccccc3c2)cc1`, the figures for the Suppression in test [9] and in test [1] were -11.8% and -23.1%, respectively. Further, the Cell viability in test [11] was 1.5.

Turning to `O=C(Nc1ccccc1C(=O)O)c1ccc(Cc2ccc3ccccc3c2)cc1`, the Suppression in [1] is listed as -21.1%; in test [4], 9.5%. Also, the Cell viability in [2] was -1.1.

Consider `O=C(O)c1ccc(Oc2ccc3ccccc3c2)cc1`, for which the figures for the Suppression in [9] and in test [1] were -4.6% and -4.8%, respectively.

In the case of `O=C(Nc1ccccc1C(=O)O)c1ccc(Sc2ccc3ccccc3c2)cc1`, the Suppression is reported as -2.8% in test [1] and 25.8% in test [4].

`O=C(Nc1ccccc1C(=O)O)c1ccc(C(=O)c2ccc3ccccc3c2)cc1`: the values for the Suppression in test [10] and in test [4] were 5.4% and 10.3%, respectively.

`O=C(CCCC1CC1/C=C/c1ccc2ccccc2c1)Nc1ccccc1C(=O)O` (centres undefined): the Suppression in test [1] is -0.5%; in [4] it was 63%. Further, in test [2], the Cell viability is -2.6%. The pIC50 was below 5.00 in [3] and 5.73 in [14].

As to `CN(C(=O)c1ccc(Oc2ccc3ccccc3c2)cc1)c1ccccc1C(=O)O`, the results for the Suppression in test [9] and in test [10] were -27.7% and 10.1%, respectively. The Cell viability in [2] is listed as -5.1.

With `O=C(Nc1ccccc1C(=O)O)c1ccc(Oc2ccc3ccccc3c2)c([N+](=O)[O-])c1`, the Suppression stood at 36.9% in test [10] and 93% in test [4]. For the same compound, the Cell viability in test [11] is 19.1.

With `CC(C(=O)Nc1ccccc1C(=O)O)c1ccc(Oc2ccc3ccccc3c2)cc1` (centres undefined), the Suppression in [1] was -15.9%; in [4], 8.7%. For the same compound, the Cell viability in test [2] is -2.1.

With `O=C(Nc1ccccc1C(=O)O)c1ccc(Oc2ccc3cc(O)ccc3c2)cc1`, the values for the Suppression in test [1] and in [4] were -8.7% and 76.6%, respectively. Moreover, the pIC50 in test [3] was below 5.00; in test [14], 5.92. The Cell viability in test [11] was found to be 5.2.

As for `O=C(Nc1ccccc1C(=O)O)c1ccc(Oc2cccc3ccccc23)cc1`, the Suppression worked out at 64.7% in test [10] and 96.9% in test [4]. The Cell viability in test [2] is reported as -6.5. Besides, the pIC50 in test [3] is 5.63; in [14] it was 5.80.

With `O=C(O)c1ccccc1NCc1ccc(Oc2ccc3ccccc3c2)cc1`, the Suppression is on record as -4.5% in test [1] and 21.9% in test [4]. Further, the Cell viability in test [2] is recorded as -1.7.

In the case of `O=C(Cc1ccc(Oc2ccc3cc(OCc4ccccc4)ccc3c2)cc1)Nc1ccccc1C(=O)O`, the pIC50 is 7.92 with B-cell line, 7.38 in test [3], 5.92 with RBL-1 [12] and 8.08 in test [8]. Further, the Suppression in [10] is listed as 91.7%; in test [4], 95.1%. The Cell viability in test [11] was found to be 58.2.

In the case of `O=C(O)c1ccc(NC(=O)c2ccc(Oc3ccc4ccccc4c3)cc2)cc1`, the Suppression in test [9] is listed as 6.4%; in [10], 24.4%. Further, in test [2], the Cell viability is -16.1.
